Experimental data of several laboratories.
Sample: plasma

| SMILES | system | conditions | measurement | value |
| --- | --- | --- | --- | --- |
| Cc1cc(S(=O)(=O)NC2CC(N3CC[C@@H](OC4CN(c5cccc6c5n(C)c(=O)n6C5CCC(=O)NC5=O)C4)[C@H](F)C3)C2)ccc1Nc1ncc(C(F)(F)F)c(N2CCC[C@](C)(O)C2)n1 (stereo partly drawn) | rat | intravenous, 2 mg/kg | Vd | 10 L/kg |
| CC(=O)O[C@@H]1CC[C@@]2(C)[C@@H](CC[C@]3(C)[C@@H]2C(=O)C=C2[C@@H]4[C@@H](C)[C@H](C)CC[C@]4(C)CC[C@]23C)[C@@]1(C)C(=O)O | female Wistar rat | oral, 1 mg/kg, single dose | Vd/F | 0.28 L/kg |
| CCCc1nc2c(C)cc(-c3nc4ccccc4n3C)cc2n1Cc1ccc(-c2ccccc2C(=O)O)cc1 | male Sprague-Dawley rat | oral, 8 mg/kg, single dose | Vd/F | 46.1 L/kg |
| C1=C/COCc2cc(ccc2OCCN2CCCC2)Nc2nccc(n2)-c2cccc(c2)COC/1 | male Sprague-Dawley rat | oral, 36 mg/kg | Vd/F | 192 L |
| CNS(=O)(=O)c1ccc(Nc2ncc(C(F)(F)F)c(N3CCC[C@](C)(O)C3)n2)c(C)c1 | rat | intravenous, 2 mg/kg | Vd | 3 L/kg |
| C[C@H]1Oc2cc(cnc2N)-c2c(nn(C)c2C#N)CN(C)C(=O)c2ccc(F)cc21 | male Sprague-Dawley rat | oral, 50 mg/kg, single dose | Vd/F | 19 L/kg |
| CNC(=O)c1cc(Oc2ccc(NC(=O)Nc3ccc(Cl)c(C(F)(F)F)c3)cc2)ccn1 | male Sprague-Dawley rat | oral, 100 mg/kg, single dose | Vd/F | 112 L/kg |
| Cc1cc(S(=O)(=O)NC2CC(N3CCN(CC4CCN(c5cccc6c5n(C)c(=O)n6C5CCC(=O)NC5=O)CC4)CC3)C2)ccc1Nc1ncc(C(F)(F)F)c(N2CCC[C@](C)(O)C2)n1 (stereo partly drawn) | rat | intravenous, 2 mg/kg | Vd | 10 L/kg |
| Cc1nc(Nc2ncc(C(=O)Nc3c(C)cccc3Cl)s2)cc(N2CC[C@@H](O)C2)n1 | male Sprague-Dawley rat | intravenous, 1 mg/kg | Vd | 0.9 L/kg |
